Reference: ChEMBL document CHEMBL3813699, “Structure-Activity Relationships of a Diverse Class of Halogenated Phenazines That Targets Persistent, Antibiotic-Tolerant Bacterial Biofilms and Mycobacterium tuberculosis” (J Med Chem, 2016)
Converted amounts (≈) assume the structure as drawn.

How the values were obtained:
Staphylococcus aureus [1] = assay: Antibacterial activity against methicillin-resistant Staphylococcus aureus clinical isolate 2 incubated for 16 to 18 hrs by broth microdilution method; format: functional
[2] = test system: Staphylococcus epidermidis; assay: Antibacterial activity against methicillin-resistant Staphylococcus epidermidis ATCC 35984 incubated for 16 to 18 hrs by broth microdilution method; format: functional
[3] = test system: Staphylococcus epidermidis; assay: Antibacterial activity against Staphylococcus epidermidis ATCC 12228 incubated for 16 to 18 hrs by broth microdilution method; format: functional
Enterococcus faecium [4] = assay: Antibacterial activity against vancomycin-resistant Enterococcus faecium ATCC 700221 incubated for 16 to 18 hrs by broth microdilution method; format: functional
Enterococcus faecium [5] = assay: Antibiofilm activity against […]-resistant Enterococcus faecium ATCC 700221 assessed as biofilm eradication incubated for 24 hrs by CBD assay; format: functional; settings: for MBC: Enterococcus faecium, ATCC 700221, 24 h
Summary of the method: (§1)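 Calgary Biofilm Device: pegs inoculated with mid-log culture diluted 1,000-fold in TSB + 0.5% glucose, 24 h 37 °C; washed pegs challenged with 2-fold dilutions 24 h 37 °C; pegs moved to fresh TSBG 24 h; MBEC = lowest concentration leaving no turbidity; 2–6 independent experiments.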

[6] = Induction of hemolysis in human RBC at 200 uM incubated for 1 hr; format: cell-based, Erythrocyte; settings: red blood cells, read-out: Activity
Summary of the method: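 Human RBCs (EDTA), washed three times in Tris-buffered saline pH 7.2; 2% hRBC with compound at final 200 µM, 1 h 37 °C; supernatant OD405; % hemolysis relative to DMSO (0%) and Triton X (100%).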

Staphylococcus aureus [7] = assay: Antibacterial activity against methicillin-resistant Staphylococcus aureus BAA-44 incubated for 16 to 18 hrs by broth microdilution method; format: functional
Staphylococcus aureus [8] = assay: Antibiofilm activity against methicillin-resistant Staphylococcus aureus isolate 2 assessed as biofilm eradication incubated for 24 hrs by CBD assay; format: functional; settings: for MBC: Staphylococcus aureus, isolate 2, 24 h; summary of the method: as §1
HeLa = assay: Cytotoxicity against human HeLa cells after 24 hrs by LDH release assay; format: cell-based
Summary of the method: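 HeLa in DMEM + 10% FBS, 37 °C 5% CO2, at 70–80% confluence treated with 25, 50, 100 µM for 24 h; DMSO vehicle; Triton X-100 2% v/v max-LDH control, medium-only negative; supernatant with LDH reaction mix 30 min room temperature, stopped, absorbance 490 nm.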

[9] = test system: Staphylococcus epidermidis; assay: Antibacterial activity against methicillin-resistant Staphylococcus epidermidis ATCC 35984 assessed as biofilm eradication incubated for 24 hrs by CBD assay; format: functional; settings: for MBC: Staphylococcus epidermidis, ATCC 35984, 24 h; summary of the method: as §1
[10] = test system: Mycobacterium tuberculosis; assay: Antibacterial activity against Mycobacterium tuberculosis H37Ra ATCC 25177 after 7 days by two-fold serial dilution method; format: functional; settings: H37Ra ATCC 25177, 168 h
Staphylococcus aureus [11] = assay: Antibacterial activity against methicillin-resistant Staphylococcus aureus clinical isolate 2 incubated for 16 hrs by broth microdilution method; format: functional; settings: isolate 2, 16 h
Staphylococcus aureus [12] = assay: Antibacterial activity against methicillin-resistant Staphylococcus aureus BAA-1707 incubated for 16 to 18 hrs by broth microdilution method; format: functional

Row | Compound | MIC (Staphylococcus aureus [1]) [µM] | MIC [2] [µM] | MIC [3] [µM] | MIC (Enterococcus faecium [4]) [µM] | MBEC (Enterococcus faecium [5]) [µM] | MBC (Enterococcus faecium [5]) [µM] | hemolysis at 1 h, 200 µM [6] [%] | MIC (Staphylococcus aureus [7]) [µM] | MBEC (Staphylococcus aureus [8]) [µM] | MBC (Staphylococcus aureus [8]) [µM] | IC50 (HeLa) [µM] | MBEC [9] [µM] | MBC [9] [µM] | MIC [10] [µM] | MIC (Staphylococcus aureus [11]) [µM] | MIC (Staphylococcus aureus [12]) [µM]
1 | COc1cccc2nc3cc(Cl)c(Cl)cc3nc12 | > 100 | > 100 | > 100 | > 100 |  |  |  |  |  |  |  |  |  |  |  | 
2 | Oc1c(Br)cc(Cl)c2nc3ccccc3nc12 | 1.56 (≈ 0.483 µg/mL) | 1.56 (≈ 0.483 µg/mL) |  | 6.25 (≈ 1.93 µg/mL) | 3.9 | 7.8 (≈ 2.41 µg/mL) | ≤ 1 | 1.56 (≈ 0.483 µg/mL) | 375 | 46.9 (≈ 14.5 µg/mL) | > 100 | 46.9 | 11.7 (≈ 3.62 µg/mL) |  |  | 
3 | Cc1nc2c(I)cc(I)c(O)c2nc1C |  |  | 2.35 (≈ 1 µg/mL) | 6.25 (≈ 2.66 µg/mL) |  |  | 1.2 |  |  | 93.8 (≈ 40 µg/mL) | > 100 | 125 | 23.5 (≈ 10 µg/mL) | > 50 | 1.17 (≈ 0.498 µg/mL) | 
4 | N#CC(C#N)=NNc1cccc(Cl)c1 [CARBONYL CYANIDE M-CHLOROPHENYLHYDRAZONE] |  |  |  |  |  |  | 3.5 |  | 1000 | 31.3 (≈ 6.4 µg/mL) |  | 93.8 | 31.3 (≈ 6.4 µg/mL) |  |  | 
5 | Oc1c(I)cc(I)c2nccnc12 | 3.13 (≈ 1.25 µg/mL) | 3.13 (≈ 1.25 µg/mL) | 6.25 (≈ 2.49 µg/mL) | 12.5 (≈ 4.97 µg/mL) |  |  | ≤ 1 | 1.56 (≈ 0.621 µg/mL) | >2000 | > 2000 |  | >1000 | 750 (≈ 298 µg/mL) |  |  | 1.56 (≈ 0.621 µg/mL)
6 | Oc1cccc2nc3cc(Cl)c(Cl)cc3nc12 | > 100 | > 100 | > 100 | > 100 |  |  |  |  |  |  |  |  |  |  |  | 
7 | CC(=O)N[C@@H](CS)C(=O)O [ACETYLCYSTEINE] |  |  |  |  | >2000 | > 2000 |  |  | >2000 | > 2000 |  | >2000 | > 2000 |  |  | 
8 | Oc1c(Cl)cc(I)c2nc3ccccc3nc12 | 1.56 (≈ 0.556 µg/mL) | 1.56 (≈ 0.556 µg/mL) | 1.56 (≈ 0.556 µg/mL) | 6.25 (≈ 2.23 µg/mL) |  |  | 5.1 | 1.56 (≈ 0.556 µg/mL) | 125 | 15.6 (≈ 5.56 µg/mL) | > 100 |  |  |  |  | 1.56 (≈ 0.556 µg/mL)
9 | Oc1c(I)cc(Br)c2nc3ccccc3nc12 |  |  |  | 6.25 (≈ 2.51 µg/mL) |  |  |  |  | 250 | 46.9 (≈ 18.8 µg/mL) |  |  |  |  |  | 
10 | NC(=O)c1cnccn1 [PYRAZINAMIDE] |  |  |  |  |  |  |  |  | >2000 | > 2000 |  |  |  |  |  | 
11 | C=CCc1cc(Br)c2nc3cc(Br)c(Br)cc3nc2c1O | > 100 |  | > 100 | > 100 |  |  |  |  |  |  |  |  |  |  |  | 
12 | Oc1c(Cl)cc(Cl)c2nc3ccccc3nc12 | 3.13 (≈ 0.83 µg/mL) | 3.13 (≈ 0.83 µg/mL) | 3.13 (≈ 0.83 µg/mL) | 12.5 (≈ 3.31 µg/mL) |  |  | ≤ 1 | 3.13 (≈ 0.83 µg/mL) | >1000 | 62.5 (≈ 16.6 µg/mL) |  |  |  |  |  | 3.13 (≈ 0.83 µg/mL)
13 | Oc1c(I)cc(I)c2nc3ccccc3nc12 | 3.13 (≈ 1.4 µg/mL) | 1.17 (≈ 0.524 µg/mL) | 1.56 (≈ 0.699 µg/mL) | 6.25 (≈ 2.8 µg/mL) | 15.6 | 23.5 (≈ 10.5 µg/mL) | ≤ 1 | 3.13 (≈ 1.4 µg/mL) | 93.8 | 31.3 (≈ 14 µg/mL) | > 100 | 23.5 | 31.3 (≈ 14 µg/mL) |  |  | 3.13 (≈ 1.4 µg/mL)
